Article PMC6235520 (Science Advances, 2018)
Several values for one entry are separate records, joined by “and”; a condition that tells them apart may be missing. Equal values may be shown once. Read-outs that look alike come from different tables or passages of the source.

Legend:
[1] = system: KCNQ1-R243A/KCNE1; experiment: Two-electrode voltage clamp of KCNQ1-R243A/KCNE1 in Xenopus oocytes; format: cell-based, human; conditions: MTX 10 μM; CPT1 100 µM
How it was run: (§1)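 Mutant channels were made by site-directed mutagenesis and expressed from human cRNA (α-subunit 10 ng per oocyte) in stage V–VI oocytes for 2–5 days at 16°C. Room-temperature TEVC used a pH 7.6 Hepes-buffered bath with 4 mM KCl. Compound was perfused for 3 min, then currents were recorded at −80 to +40 mV in 20-mV steps. Fold current augmentation was plotted against voltage.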

[2] = system: KCNQ1-R243A; experiment: Two-electrode voltage clamp of KCNQ1-R243A mutant in Xenopus oocytes; format: cell-based, human; conditions: MTX 10 μM; CPT1 100 µM
How it was run: as §1

[3] = target: human KCNQ1 (Homo sapiens, UniProt P51787); experiment: Two-electrode voltage clamp of KCNQ1 expressed in Xenopus laevis oocytes; format: cell-based; conditions: for negative shift in the voltage dependence of KCNQ1 activation: 100 μM compound; for effect on KCNQ1 gating kinetics (activation and deactivation rates): MTX 30 µM, CPT1 100 µM
[4] = system: BK; conditions: cited from earlier work
[5] = system: KCNQ1-KCNE4; experiment: Two-electrode voltage clamp of KCNQ1-KCNE4 in Xenopus oocytes; format: cell-based, human; conditions: 30 μM
How it was run: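 Oocytes (stage V–VI, defolliculated) were co-injected with human KCNQ1 and KCNE4 cRNAs (α-subunit 10 ng total) and kept 2–5 days at 16°C. TEVC was run at room temperature in 4 mM KCl/96 mM NaCl Hepes bath, pH 7.6, after 3-min gravity perfusion of 30 μM test compound. Raw tail currents at −30 mV followed prepulses from −80 to +40 mV; n = 5.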

[6] = system: KCNQ2/3 channels; conditions: cited from earlier work
[7] = system: KCNQ2-R213A/KCNQ3-R242A; experiment: Two-electrode voltage clamp of KCNQ2-R213A/KCNQ3-R242A; format: cell-based, human
[8] = target: KCNQ1-KCNE1 (Homo sapiens, UniProt P51787); experiment: Two-electrode voltage clamp of KCNQ1-KCNE1 in Xenopus oocytes; format: cell-based
[9] = system: hERG; conditions: cited from earlier work
[10] = cited from earlier work
[11] = system: KCNQ1-KCNE3; experiment: Two-electrode voltage clamp of KCNQ1-KCNE3 in Xenopus oocytes; format: cell-based, human; conditions: 30 μM, across the voltage range studied
How it was run: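 Human KCNQ1 and KCNE3 cRNAs were injected into defolliculated stage V–VI oocytes (α-subunit cRNA 10 ng total per oocyte) and held 2–5 days at 16°C in Barth's with penicillin/streptomycin. Room-temperature TEVC used bath 96 mM NaCl, 4 mM KCl, 1 mM MgCl2, 1 mM CaCl2, 10 mM Hepes pH 7.6. Test compound was perfused 3 min at 1 ml/min. Prepulses were −80 to +40 mV in 20-mV steps, with tails at −30 mV; n = 8.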

[12] = system: KCNQ1; conditions: cited from earlier work
[13] = rats fed Mallotus philippensis extract; cited from earlier work
[14] = system: KCNQ2-R213A/KCNQ3; experiment: Two-electrode voltage clamp of KCNQ2-R213A/KCNQ3 in Xenopus oocytes; format: cell-based, human; conditions: at a given voltage
[15] = Pharmacokinetics in rats fed Mallotus philippensis extract; conditions: equates to 2 μg/ml
[16] = system: KCNQ2/KCNQ3-R242A; experiment: Two-electrode voltage clamp of KCNQ2/KCNQ3-R242A in Xenopus oocytes; format: cell-based, human; conditions: compared with KCNQ2-R213A/KCNQ3 and wild type

Sequence of human KCNQ1 (P51787 whole entry): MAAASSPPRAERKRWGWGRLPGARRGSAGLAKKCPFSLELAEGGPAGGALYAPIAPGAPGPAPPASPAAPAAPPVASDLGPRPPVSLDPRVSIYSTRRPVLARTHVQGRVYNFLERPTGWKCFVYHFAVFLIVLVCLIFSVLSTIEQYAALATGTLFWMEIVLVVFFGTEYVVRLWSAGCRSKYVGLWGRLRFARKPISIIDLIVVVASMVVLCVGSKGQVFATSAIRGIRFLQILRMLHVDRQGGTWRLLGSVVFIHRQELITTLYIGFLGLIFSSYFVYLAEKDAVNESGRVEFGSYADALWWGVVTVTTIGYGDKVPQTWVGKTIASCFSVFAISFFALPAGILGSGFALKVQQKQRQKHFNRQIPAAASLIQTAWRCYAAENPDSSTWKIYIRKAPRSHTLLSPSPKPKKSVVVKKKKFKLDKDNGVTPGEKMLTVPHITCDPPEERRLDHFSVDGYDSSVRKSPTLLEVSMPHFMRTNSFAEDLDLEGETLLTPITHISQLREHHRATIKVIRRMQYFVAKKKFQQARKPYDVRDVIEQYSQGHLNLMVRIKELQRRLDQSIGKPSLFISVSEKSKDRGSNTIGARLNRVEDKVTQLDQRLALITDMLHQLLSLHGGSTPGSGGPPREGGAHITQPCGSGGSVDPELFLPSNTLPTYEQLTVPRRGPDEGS
Sequence of KCNQ1-KCNE1 (P51787 whole entry): as above

## CCC1=C(O)C(=O)CC1 [CPT1, 3-ethyl-2-hydroxy-2-cyclopenten-1-one]
[1]
  sensitivity of KCNQ1-R243A/KCNE1 complexes to compound: eliminated
[2]
  sensitivity of KCNQ1-R243A to compound: eliminated
[3]
  EC50: 0.1 µM
  negative shift in the voltage dependence of KCNQ1 activation: −5 mV
  effect on KCNQ1 gating kinetics (activation and deactivation rates): statistically significant speeding of activation and slowing of deactivation
[3]; CPT1 versus MTX
  potency on KCNQ1 relative to MTX: 100 fold
[3]; at −60 mV, 100 μM
  KCNQ1 current fold increase: 2.7 fold

## CC(=O)c1c(O)c(C)c(O)c(Cc2c(O)c3c(c(C(=O)/C=C/c4ccccc4)c2O)OC(C)(C)C=C3)c1O [MTX, mallotoxin]
[4]
  effect on BK potassium channel: activate
[5]
  effect on KCNQ1-KCNE4 activity: minor augmentation
[6]
  effect on KCNQ2/3 channels: activates
[7]
  sensitivity of RA-RA KCNQ2/3 channels to MTX: insensitive
[8]
  EC50: 27.9 ± 0.3 µM
[8]; 30 μM MTX
  shift of V0.5 of activation of KCNQ1-KCNE1: −45 mV
[8]; 30 μM, across the voltage range tested
  effect on KCNQ1-KCNE1 currents: strongly augmented
[1]
  sensitivity of KCNQ1-R243A/KCNE1 complexes to compound: completely insensitive
[9]
  effect on hERG potassium channel: activate
[2]
  sensitivity of KCNQ1-R243A to compound: completely insensitive
[10]
  toxicity: toxic in large doses
[11]
  effect on KCNQ1-KCNE3 channels: moderately inhibited
[3]; 30 μM MTX
  shift in KCNQ1 activation voltage dependence: −27 mV
[3]; 30 μM MTX, UCL2077 10 μM, hyperpolarized voltages
  effect on KCNQ1 current in presence of UCL2077: still augmented
[3]; 30 μM MTX, UCL2077 10 μM, positive voltages
  rescue of KCNQ1 from inhibition by UCL2077: ineffective
[3]
  negative shift in the voltage dependence of KCNQ1 activation: −27 mV
  effect on KCNQ1 gating kinetics (activation and deactivation rates): speeded KCNQ1 activation and slowed its deactivation
[3]; 50 mM extracellular K+, 10 µM MTX
  MTX effects on KCNQ1 in high extracellular K+: preserved
[3]; EC50 (dose response) for the ΔV0.5 activation of KCNQ1
  EC50: 9.4 ± 0.1 µM
[3]; KCNQ1 activation EC50, at −40 mV
  EC50: 9.9 µM and 10 µM
[3]; at −40 mV, 30 μM
  KCNQ1 current fold increase: 5.4 fold
[12]
  effect on KCNQ1 potassium channel: activate
[13]
  oral bioavailability: > 20%
  plasma concentrations: > 2000 ng/mL
[14]
  MTX-induced shift in the V0.5 of activation versus wild-type KCNQ2/3: slightly greater
[15]
  plasma level converted to molar concentration: 4 µM
[16]
  efficacy of MTX on KCNQ2/KCNQ3-R242A channels: even more efficacious
